Molecular target: T1, Histone deacetylase 11 (Homo sapiens, UniProt Q96DB2)
T1 sequence (Q96DB2 whole entry): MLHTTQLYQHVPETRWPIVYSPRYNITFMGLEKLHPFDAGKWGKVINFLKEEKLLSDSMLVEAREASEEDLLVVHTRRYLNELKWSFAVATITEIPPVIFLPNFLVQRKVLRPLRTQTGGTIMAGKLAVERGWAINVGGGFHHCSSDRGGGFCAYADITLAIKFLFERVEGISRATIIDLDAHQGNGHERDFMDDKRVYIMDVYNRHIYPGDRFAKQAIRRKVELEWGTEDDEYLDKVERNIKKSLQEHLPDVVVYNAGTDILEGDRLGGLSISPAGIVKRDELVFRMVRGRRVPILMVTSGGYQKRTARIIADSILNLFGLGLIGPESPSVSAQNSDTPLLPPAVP
Experiment: Inhibition of full length human HDAC11 using FAM-labeled acetylated peptide as substrate by electrophoretic mobility shift assay
Procedure, shortened: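 Full-length human HDAC isoform enzymatic assay by electrophoretic mobility shift, using a FAM-labelled acetylated peptide substrate. […] Values are the mean of duplicate experiments with 95% confidence intervals.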

IC50: > 1000 nM
Structure (SMILES): O=C(NO)c1ccc(CN(Cc2cccnc2)S(=O)(=O)c2cc(F)c(F)c(F)c2F)cc1

Source: BindingDB's records for doi:10.1021/acs.jmedchem.0c01922 (University of Toronto Mississauga, 2021)
